Consider 24 compounds from ChEMBL document CHEMBL1135911, “Synthesis, biological evaluation, and binding mode of novel 1-[2-(diarylmethoxy)ethyl]-2-methyl-5-nitroimidazoles targeted at the HIV-1 reverse transcriptase” (J Med Chem, 2002).

The subject of test [1] is Human immunodeficiency virus 1. Nature of the test: Dose required to achieve 50% protection of MT-4 cells from HIV-1 induced cytopathogenicity. The format is functional, organism-based. The note with it: Human immunodeficiency virus 1, MT4. Put shortly: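 MT-4 cells (1 × 10^4/well) in RPMI 1640 with 10% FCS were infected with 100 CCID50 of HIV-1 IIIB, with or without serial dilutions of compound (DMSO stock diluted in medium). After 4 days at 37 °C, viable cells were counted by MTT. EC50 is the dose giving 50% protection from virus-induced cytopathicity; mean of at least two experiments.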

Test [2] deals with MT4. Nature of the test: Dose required to reduce the viability of mock-infected cells by 50%. The format is functional. The note with it: Homo sapiens. Put shortly: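 Mock-infected MT-4 cells were run in parallel with the antiviral assay: 1 × 10^4 cells/well, serial compound dilutions, 4 days at 37 °C. Viability was read by MTT. CC50 is the dose that reduces viability by 50%; mean of at least two experiments.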

The target of test [3] is Human immunodeficiency virus type 1 reverse transcriptase (Human immunodeficiency virus 1, UniProt Q72547). Nature of the test: Dose required to inhibit the HIV-1 Reverse transcriptase activity by 50%. The method, boiled down: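 Highly purified recombinant wild-type HIV-1 RT, RNA-dependent polymerase activity. Buffer: 50 mM Tris-HCl pH 7.8, 80 mM KCl, 6 mM MgCl2, 1 mM DTT, 0.1 mg/mL BSA. Template/primer: poly(rC)/oligo(dG)12-18 at 0.5 OD260 unit/mL. Substrate: [3H]dGTP (1 Ci/mmol). Incubated 30 min at 37 °C; acid-insoluble radioactivity read on glass fibre filters.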

In test [4] the test system is MT4. Nature of the test: (§1) Selectivity Index (CC50:EC50 Ratio). It counts as functional.
In test [5] the target is Human immunodeficiency virus 1. Nature of the test: Anti-HIV-1 activity in MT-4 cells.
Test [6] in a line: as §1. Put shortly: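 Ratio of CC50 (MTT viability of mock-infected MT-4 cells) to EC50 (MTT protection of MT-4 cells from HIV-1 IIIB cytopathicity, 100 CCID50, 4 days at 37 °C).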

In the case of `Cc1cccc(C(OCCn2c([N+](=O)[O-])cnc2C)c2ccccc2)c1` (configuration not stated), the EC50 in test [1] came out at 0.1 µM. This compound came in with a CC50 in the test on MT4 [2] above 200 µM. This compound yielded an IC50 in test [3] of 0.3 µM. For the same compound, the Selectivity index in the test on MT4 [4] is above 2000.

Compound `COc1ccc(C(OCCn2c([N+](=O)[O-])cnc2C)c2ccccc2)cc1` (configuration not stated) gave an EC50 in test [1] of 86 µM. Besides, the CC50 in the test on MT4 [2] is above 200 µM. Also, the Selectivity index with MT4 [4] is listed as above 2.

For `Cc1ccc(C(OCCn2c([N+](=O)[O-])cnc2C)c2ccccc2)cc1` (configuration not stated), in test [5], the EC50 is 1.41 µM.

Turning to `CC(C)Nc1cccnc1N1CCN(C(=O)c2cc3cc(NS(C)(=O)=O)ccc3[nH]2)CC1` [DELAVIRDINE], the response in test [1] was half-maximal at 0.01 µM (EC50). The CC50 in the test on MT4 [2] was above 30 µM.

Compound `Cc1ncc([N+](=O)[O-])n1CCOC(c1ccccc1)c1ccccc1` yielded an EC50 in test [1] of 0.2 µM. Also, the CC50 in the test with MT4 [2] is above 200 µM. Besides, in the test with MT4 [4], the Selectivity index is reported as above 1000.

The compound `Cc1ncc([N+](=O)[O-])n1CCOC(c1ccccc1)c1ccccc1Cl` (configuration not stated) returned an EC50 in test [1] of 0.6 µM. The same compound showed a CC50 in the test on MT4 [2] of 52 µM. Also, the concentration for half-maximal inhibition (IC50) in test [3] turned out to be 0.6 µM. The Selectivity index in the test on MT4 [4] stood at 85.

On to `Cc1ncc([N+](=O)[O-])n1CCOC(c1ccccc1)c1ccc2ccccc2c1` (configuration not stated), for which the EC50 in test [1] amounted to 106 µM. This compound returned a CC50 in the test on MT4 [2] above 200 µM. In addition, the Selectivity index in the test with MT4 [4] is above 1.8.

In turn, `Cc1ncc([N+](=O)[O-])n1CCOC(c1ccccc1)c1ccc(Cl)c(Cl)c1` (configuration not stated) gave a concentration giving a half-maximal response (EC50) in test [1] of 97 µM. In the test with MT4 [2], the CC50 stood at 200 µM. The Selectivity index in the test with MT4 [4] was above 2.

Consider `Cc1ccccc1C(OCCn1c([N+](=O)[O-])cnc1C)c1ccccc1` (configuration not stated), for which the EC50 in test [1] was determined as 0.2 µM. In the test on MT4 [2], this compound returned a half-maximal cytotoxic concentration (CC50) of 76 µM. For the same compound, the IC50 in test [3] worked out at 0.2 µM. For the same compound, the Selectivity index in the test on MT4 [4] was determined as 380.

For `Cc1ncc([N+](=O)[O-])n1CCOC(c1ccccc1)c1cccc(Cl)c1` (configuration not stated), the midpoint of the response in test [1], the EC50, lay at 0.2 µM. The same compound registered a CC50 in the test with MT4 [2] above 200 µM. The same compound returned an IC50 in test [3] of 0.5 µM. In the test with MT4 [4], the Selectivity index was above 1000.

In test [1], `CC(=O)Nc1ccc(C(OCCn2c([N+](=O)[O-])cnc2C)c2ccccc2)cc1` (configuration not stated) gave an EC50 above 200 µM. Also, the CC50 in the test with MT4 [2] is above 200 µM.

`Cc1ncc([N+](=O)[O-])n1CCOC(c1ccccc1)c1ccc(-c2ccccc2)cc1` (configuration not stated) gave an EC50 in test [5] of 17 µM. In other words, the double-digit micromolar range.

`Cc1ncc([N+](=O)[O-])n1CCCOC(c1ccccc1)c1ccccc1` had an EC50 in test [1] of 35 µM. Moreover, the CC50 in the test on MT4 [2] was 96.5 µM. The Selectivity index in the test with MT4 [4] turned out to be 3.

In test [1], `Cc1ncc([N+](=O)[O-])n1CCOC(c1ccccc1)c1cc(F)cc(F)c1` (configuration not stated) gave an EC50 of 1 µM. In addition, the CC50 in the test on MT4 [2] was above 200 µM. For the same compound, the Selectivity index in the test on MT4 [4] is above 200.

Compound `Cc1ncc([N+](=O)[O-])n1CCOC(c1ccccc1)c1cc(Cl)cc(Cl)c1` (configuration not stated) showed an EC50 in test [1] of 45 µM. In the test on MT4 [2], this compound had a CC50 above 200 µM. Also, in the test with MT4 [4], the Selectivity index is recorded as above 4.

In test [1], `Cc1cc(C)cc(C(OCCn2c([N+](=O)[O-])cnc2C)c2ccccc2)c1` (configuration not stated) displayed an EC50 of 0.4 µM. Further, the CC50 in the test on MT4 [2] is 200 µM. In the test with MT4 [4], the Selectivity index is listed as above 500.

In the case of `Cc1ncc([N+](=O)[O-])n1CCOC(c1ccccc1)c1ccc([N+](=O)[O-])cc1` (configuration not stated), the EC50 in test [1] turned out to be 5 µM. In the test on MT4 [2], this compound registered a CC50 of 111 µM. In addition, the Selectivity index in test [6] came to 22.

Turning to `Cc1ncc([N+](=O)[O-])n1CCOC(c1ccccc1)c1cccc(-n2cccc2)c1` (configuration not stated), it took 14 µM to reach a half-maximal effect in test [1] (EC50). This compound also came in with a 50% cytotoxic concentration (CC50) with MT4 [2] above 200 µM. Besides, the Selectivity index in the test on MT4 [4] is recorded as above 14.

In test [1], `Cc1ncc([N+](=O)[O-])n1CCOC(c1ccccc1)c1cccc(F)c1` (configuration not stated) yielded an EC50 of 0.1 µM. The compound also had a CC50 in the test on MT4 [2] above 200 µM. Further, the IC50 in test [3] stood at 0.5 µM. In addition, the Selectivity index in the test with MT4 [4] was above 2000.

Compound `Cc1ncc([N+](=O)[O-])n1CCOC(c1ccccc1)c1ccc(C(C)(C)C)cc1` (configuration not stated) had an EC50 in test [5] of 3.98 µM. In other words, the single-digit micromolar range.

`Cc1ncc([N+](=O)[O-])n1CCOC(c1ccccc1)c1ccc(F)cc1` (configuration not stated): the midpoint of the response in test [5], the EC50, lay at 0.891 µM.

`Cc1ncc([N+](=O)[O-])n1CCOC(c1ccccc1)c1cccc([N+](=O)[O-])c1` (configuration not stated) showed an EC50 in test [1] of 0.6 µM. In addition, the CC50 with MT4 [2] was 92.5 µM. Also, in test [3], 0.3 µM corresponded to half-maximal inhibition (IC50). Further, the Selectivity index in test [6] was determined as 154.

In the case of `Cc1ncc([N+](=O)[O-])n1CCOC(c1ccccc1)c1ccc(Cl)cc1` (configuration not stated), the EC50 in test [5] was 12 µM.

With `Cc1ncc([N+](=O)[O-])n1CCOC(c1ccccc1)c1ccccc1F` (configuration not stated), the EC50 in test [1] is 0.2 µM. The compound further returned a CC50 in the test on MT4 [2] of 63 µM. In test [3], this compound returned an IC50 of 0.4 µM. In addition, the Selectivity index with MT4 [4] was 315.
